Measured values taken from the array DNA melting data of Ke et al. (doi:10.1101/2024.01.08.574731).

Legend:
[1] = melting temperature; fluorescence melt of hairpins on a sequencing array, two-state fit, raised by 9.35 °C to match UV melts; details: sodium 0.088 M
In short: (§1)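 Bootstrapped two-state fits yielded melting temperature and folding enthalpy for library hairpins. Cy3 fluorescence, with annealed Cy3 and quencher oligos, was imaged on a sequenced MiSeq flow cell in 50 mM Na-HEPES pH 8.0, 25 mM NaCl in 2.5 °C steps up to 60 °C, and normalised to pre-quench Cy3 and to control constructs. Four replicates were combined by inverse variance, and fitted temperatures were raised by 9.35 °C to match UV melts.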

[2] = folding enthalpy; higher = less favourable; fluorescence melt of hairpins on a sequencing array, two-state fit; details: sodium 0.088 M
In short: as §1

Row | Sequence | Tm [1] | folding enthalpy [2]
1 | GTACGCGAAAGCGTTAC ((((((....))).))) | 46.8 °C | -11 kcal/mol
2 | GTACGCGAAAGCGTTTAC ((((((....)))..))) | 29.1 °C | -7.31 kcal/mol
3 | GTACGCGCGAAAGCGTAC (((..(((....)))))) | 61.3 °C | -20.2 kcal/mol
4 | GTACGCGGAAACGTGTGC (.((.((....)).)).) | 46.2 °C | -20.8 kcal/mol
5 | GTACGGGGAAACCCACAC ((..(((....)))..)) | 30.4 °C | -16.3 kcal/mol
6 | GTACGGGGAAACTCGTAC (((((.(....).))))) | 50.7 °C | -35.4 kcal/mol
7 | GTACGTCGAAAGACCTAC (((.(((....))).))) | 34.3 °C | -13.6 kcal/mol
8 | GTACGTCGAAAGACTTAC (((.(((....))).))) | 39.3 °C | -25.7 kcal/mol
9 | GTACGTGCGAAAGCATAC (((..(((....)))))) | 26.4 °C | -10.3 kcal/mol
10 | GTACGTGGAAACACGCAC ((.((((....)))).)) | 47.3 °C | -17.2 kcal/mol
11 | GTACTAGGAAACTAGCAC ((.((((....)))).)) | 32.2 °C | -22.1 kcal/mol
12 | GTACTCGAAAGAGAGTAC ((((((....)))..))) | 46.8 °C | -29.4 kcal/mol
13 | GTACTCGAAAGAGATAC ((((((....))).))) | 34.5 °C | -18 kcal/mol
14 | GTACTCGAAAGAGGCTAC ((((((....)))..))) | 37.4 °C | -14.3 kcal/mol
15 | GTACTCGAAAGAGGTAC ((((((....))).))) | 42.7 °C | -21.1 kcal/mol
16 | GTACTCGAAAGAGTAC ((((((....)))))) | 61 °C | -36.2 kcal/mol
17 | GTACTCGAAAGAGTCTAC ((((((....)))..))) | 35.5 °C | -14.6 kcal/mol
18 | GTACTCGGAAACGAGTGC (.(((((....))))).) | 54.5 °C | -41 kcal/mol
19 | GTACTGCGAAAGCACTAC (((.(((....))).))) | 28.8 °C | -14.8 kcal/mol
20 | GTACTGGGAAACCAGCAC ((.((((....)))).)) | 42.3 °C | -20.4 kcal/mol
21 | GTACTTCCGAAAGGATAC (((..(((....)))))) | 24.9 °C | -10.3 kcal/mol
22 | GTACTTGGAAACAAGTAC (((((((....))))))) | 56 °C | -33.5 kcal/mol
23 | GTAGAACGAAAGTTATAC (((.(((....))).))) | 44.1 °C | -33.9 kcal/mol

Row | Sequence | Tm [1] | folding enthalpy [2]
24 | GTAGACACGAAAGTGTAC (((..(((....)))))) | 32 °C | -10.5 kcal/mol
25 | GTAGACGAAAGTCCATAC ((((((....)))..))) | 26 °C | -10.2 kcal/mol
26 | GTAGACGAAAGTCTATAC ((((((....)))..))) | 42.6 °C | -12.2 kcal/mol
27 | GTAGACGAAAGTCTTTAC ((((((....)))..))) | 29.3 °C | -10.4 kcal/mol
28 | GTAGACGGAAACGCCTAC ((((.((....)).)))) | 45.3 °C | -32.3 kcal/mol
29 | GTAGACGGAAACGTTTAC (((.(((....))).))) | 41.5 °C | -33.2 kcal/mol
30 | GTAGAGAAATCTAC (((((....))))) | 35.5 °C | -12.6 kcal/mol
31 | GTAGAGACGAAAGTCTAC (((..(((....)))))) | 36 °C | -11.7 kcal/mol
32 | GTAGAGCGAAAGCTTTAC (((.(((....))).))) | 47.5 °C | -24.4 kcal/mol
33 | GTAGAGGGAAACCTTTAC (((.(((....))).))) | 31 °C | -28.7 kcal/mol
34 | GTAGAGGGAAACTTCTAC (((((.(....).))))) | 35 °C | -21.5 kcal/mol
35 | GTAGATCGAAAGATGTAC (((.(((....))).))) | 42.6 °C | -31.6 kcal/mol
36 | GTAGCAGCGAAAGCTTAC (((..(((....)))))) | 26.8 °C | -10.3 kcal/mol
37 | GTAGCAGGAAACTACTAC ((((.((....)).)))) | 35 °C | -24.4 kcal/mol
38 | GTAGCAGGAAACTGTTAC (((.(((....))).))) | 40.5 °C | -30.4 kcal/mol
39 | GTAGCCGAAAGGCACTAC ((((((....)))..))) | 48.5 °C | -12.5 kcal/mol
40 | GTAGCCGAAAGGCCTAC ((((((....))).))) | 45 °C | -12.5 kcal/mol
41 | GTAGCCGAAAGGCGTTAC ((((((....)))..))) | 38.9 °C | -8 kcal/mol
42 | GTAGCCGGAAACGGTTAC (((.(((....))).))) | 51.3 °C | -37.7 kcal/mol
43 | GTAGCGACGAAAGTCTAC (((..(((....)))))) | 26.9 °C | -13.2 kcal/mol
44 | GTAGCGGGAAACCGCCAC ((.((((....)))).)) | 38.7 °C | -11.7 kcal/mol
45 | GTAGCGGGAAACTGCTGC (.(((.(....).))).) | 44.2 °C | -22.6 kcal/mol
46 | GTAGCTGCGAAAGCATAC (((..(((....)))))) | 31.3 °C | -10.1 kcal/mol

Row | Sequence | Tm [1] | folding enthalpy [2]
47 | GTAGCTGGAAACAGCCAC ((.((((....)))).)) | 37.7 °C | -14.3 kcal/mol
48 | GTAGGAGAAATCCTAC ((((((....)))))) | 47.3 °C | -26.7 kcal/mol
49 | GTAGGAGGAAACTCCTGC (.(((((....))))).) | 46.8 °C | -22.3 kcal/mol
50 | GTAGGAGGAAACTTCTAC ((((.((....)).)))) | 37.4 °C | -27 kcal/mol
51 | GTAGGCCCGAAAGGGTAC (((..(((....)))))) | 32.9 °C | -11.1 kcal/mol
52 | GTAGGCCGAAAGGCATAC (((.(((....))).))) | 61.9 °C | -33.2 kcal/mol
53 | GTAGGCGAAAGCCAATAC ((((((....)))..))) | 33.6 °C | -9.29 kcal/mol
54 | GTAGGCGAAAGCCATTAC ((((((....)))..))) | 23 °C | -7.44 kcal/mol
55 | GTAGGCGAAAGCCGGTAC ((((((....)))..))) | 42.2 °C | -10.7 kcal/mol
56 | GTAGGCGCGAAAGCGTAC (((..(((....)))))) | 34.9 °C | -9.85 kcal/mol
57 | GTAGGCGGAAACGTCTGC (.((.((....)).)).) | 41.6 °C | -23 kcal/mol
58 | GTAGGGAAACCTAC (((((....))))) | 46.2 °C | -25 kcal/mol
59 | GTAGGGCGAAAGCCGTAC (((.(((....))).))) | 56.8 °C | -23.6 kcal/mol
60 | GTAGGGCGAAAGCCTTAC (((.(((....))).))) | 50.4 °C | -20.2 kcal/mol
61 | GTAGGGGCGAAAGCCTAC (((..(((....)))))) | 37.9 °C | -10.8 kcal/mol
62 | GTAGGGGGAAACCTCTAC ((((.((....)).)))) | 44.6 °C | -33 kcal/mol
63 | GTAGGGGGAAACCTCTGC (.((.((....)).)).) | 31.9 °C | -16.8 kcal/mol
64 | GTAGGGTCGAAAGACTAC (((..(((....)))))) | 32.5 °C | -12.2 kcal/mol
65 | GTAGGTCGAAAGACATAC (((.(((....))).))) | 51.9 °C | -29.7 kcal/mol
66 | GTAGGTGAAAACCTAC ((((((....)))))) | 56.4 °C | -30.9 kcal/mol
67 | GTAGGTGGAAACACCTGC (.(((((....))))).) | 53.4 °C | -18.5 kcal/mol
68 | GTAGGTGGAAACATCTAC ((((.((....)).)))) | 42.4 °C | -31.3 kcal/mol
69 | GTAGGTGGAAACGCCTAC (((((.(....).))))) | 51.9 °C | -32.8 kcal/mol

Row | Sequence | Tm [1] | folding enthalpy [2]
70 | GTAGTACGAAAGTAGTAC (((.(((....))).))) | 47.3 °C | -33.5 kcal/mol
71 | GTAGTACGAAAGTATAC (((.(((....)))))) | 32 °C | -17.1 kcal/mol
72 | GTAGTAGGAAACTACTAC (((((((....))))))) | 53.3 °C | -41.9 kcal/mol
73 | GTAGTAGGAAACTGCTAC ((((.((....)).)))) | 44.7 °C | -30.5 kcal/mol
74 | GTAGTATCGAAAGATTAC (((..(((....)))))) | 26.1 °C | -12.9 kcal/mol
75 | GTAGTCCGAAAGGAGTAC (((.(((....))).))) | 54.1 °C | -43.5 kcal/mol
76 | GTAGTCGAAAGACGGTAC ((((((....)))..))) | 39.2 °C | -11.8 kcal/mol
77 | GTAGTCGAAAGACTAC ((((((....)))))) | 64.1 °C | -31.9 kcal/mol
78 | GTAGTCGAAAGACTCTAC ((((((....)))..))) | 36.2 °C | -12.8 kcal/mol
79 | GTAGTCGGAAACGACTAC (((((((....))))))) | 64.8 °C | -41.2 kcal/mol
80 | GTAGTGGCGAAAGCCTAC (((..(((....)))))) | 35.4 °C | -11.6 kcal/mol
81 | GTAGTGGGAAACCACCAC ((.((((....)))).)) | 33.5 °C | -16.3 kcal/mol
82 | GTAGTGGGAAACTACTGC (.(((.(....).))).) | 46 °C | -28.8 kcal/mol
83 | GTAGTTGGAAACAACTAC (((((((....))))))) | 56.1 °C | -43.5 kcal/mol
84 | GTAGTTGGAAACAGCTAC ((((.((....)).)))) | 42.9 °C | -29.4 kcal/mol
85 | GTATAACCGAAAGGTTAC (((..(((....)))))) | 31.8 °C | -11.4 kcal/mol
86 | GTATAACGAAAGTTCTAC (((.(((....))).))) | 31.1 °C | -20 kcal/mol
87 | GTATAAGGAAACTTATGC (.(((((....))))).) | 31.6 °C | -18.5 kcal/mol
88 | GTATACGAAAGTAGATAC ((((((....)))..))) | 24.9 °C | -10.1 kcal/mol
89 | GTATACGAAAGTATCTAC ((((((....)))..))) | 32.5 °C | -18.6 kcal/mol
90 | GTATACGAAAGTATGTAC ((((((....)))..))) | 30.6 °C | -12.4 kcal/mol
91 | GTATCACGAAAGTGTTAC (((.(((....))).))) | 42.3 °C | -25.8 kcal/mol
